# NR2E3 ag-1 – NR2E3 agonists in two-hybrid cells, primary screen, cell-based, luminescence, CHO-S, Gal4-NCOR/VP16-NR2E3. hit rate 0.35% among 360,000. Photoreceptor-specific nuclear receptor (Homo sapiens), Q9Y5X4. AID 602229, 2012. luciferase. inhibition of corepressor binding, % at 3.98 µM;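 active = inhibition above the mean of all tested compounds plus 3 SD, cut at about 70% in these data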;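 note: 0% = DMSO with NR2E3 transfected cells and 100% = cells lacking NR2E3 construct; higher means lower luciferase signal from less NR2E3 corepressor binding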
# Jurkat NFkB inh – inhibitors of induced NF-kB luciferase reporter, primary screen, TCR NF-kB activation inhibitor project, cell-based, luminescence, uHTS; Jurkat, PMA/ionomycin-induced NF-kB luciferase reporter; inhibition, % at 4 µM; hit rate 0.53% among 330,000; AID 435003, 2010; in the data active = inhibition above about 50%
# 697 NFkB inh – inhibitors of PMA/ionomycin-induced NF-kB reporter, 697 cells, primary screen, B-cell NF-kB inhibitor project, cell-based, luminescence, uHTS. hit rate 0.33% among 330,000. 697 B-cell NF-kB luciferase reporter, 16 h. inhibition, % at 4 µM. AID 435022, 2010; in the data active = inhibition above about 35%
# GalR3 antagonist – GalR3 antagonists in HEK293 cells, primary screen, cell-based, fluorescence readout; Galanin receptor type 3 (Homo sapiens), O60755; HEK293 GalR3-CNG cAMP membrane potential fluorescence; galR3 body fused to GalR1 C-terminus; inhibition, % at 3 µM; hit rate 0.44% among 360,000; AID 651719, 2012;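 active = inhibition above the screen-wide average plus 3 SD, cut at about 13% in these data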;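 note: forskolin and galanin both at EC90 stimulate the cells; cAMP rise reported by CNG channel membrane potential dye signal; 0% = forskolin plus galanin with DMSO and 100% = forskolin alone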
# Target sequence (O60755 1-299 limits assumed): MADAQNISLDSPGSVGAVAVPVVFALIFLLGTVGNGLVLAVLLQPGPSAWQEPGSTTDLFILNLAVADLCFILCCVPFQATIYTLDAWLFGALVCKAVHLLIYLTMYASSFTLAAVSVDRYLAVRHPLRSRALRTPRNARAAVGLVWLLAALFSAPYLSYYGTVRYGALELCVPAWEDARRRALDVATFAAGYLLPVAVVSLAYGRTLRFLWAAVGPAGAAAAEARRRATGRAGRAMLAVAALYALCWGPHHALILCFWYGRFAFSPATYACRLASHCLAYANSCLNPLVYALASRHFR
# NR2E3 ag-2 – inhibitors of NR2E3-RetCOR corepressor binding, primary screen, NR2E3 agonist project, biochemical, TR-FRET, GST-NR2E3, biotin-RetCOR; hit rate 0.12% among 320,000; 1536-well; inhibition of corepressor binding, % at 4.78 µM; Photoreceptor-specific nuclear receptor (Homo sapiens), Q9Y5X4; AID 2300, 2010;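 active = percent inhibition above the cutoff of mean plus 3 SD of all tested compounds, set per screening campaign, cut at about 20% in these data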;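 note: 0% = DMSO wells and 100% = biotin wells as full block of FRET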
#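 Test system: GST-NR2E3 and biotin-RetCOR proteins | Quantity: 1.35 nM GST-tagged NR2E3 final | Medium: Tris pH 7.5 | Also added: 7 nM biotin-RetCOR | Dosing: Compound at 4.8 µM, single dose | Timing: 5 h at 4 °C | Detection: Time-resolved FRET | Read-out basis: Percent inhibition | Benchmarks: Biotin wells as high control, 0.6% DMSO wells as low control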
# Gli-Sufu antag – Gli-Sufu pathway antagonists, primary screen, luciferase luminescence, Sufu-KO-LIGHT cells, uHTS | hit rate 0.74% among 340,000 | AID 588413, 2011 | inhibition, % at 5 µM | Sufu-KO-LIGHT fibroblasts, Gli luciferase reporter luminescence;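 active = inhibition above about 55%, limit read from the data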;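 note: 0% = DMSO-treated cells and 100% = wells with medium but no cells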
# 697 NFkB conf – PMA/ionomycin-induced NF-kB reporter inhibitors, 697 retest, confirmation, B-cell NF-kB inhibitor project, cell-based, luminescence, single concentration. shares compounds with 697 NFkB inh. 697 B-cell NF-kB luciferase, 16 h. inhibition, % at 4 µM. hit rate 35% among 2,000. AID 449746, 2010; in the data active = inhibition mostly above about 28%, no sharp cut-off; inactive = mostly below about 22%
# Numbers without * were called inactive; i = inactive; nt = no result shown. In the library only some 1.8% were active in any assay of this set; here they are far more common.
SMILES,NR2E3 ag-1,Jurkat NFkB inh,697 NFkB inh,GalR3 antagonist,NR2E3 ag-2,Gli-Sufu antag,697 NFkB conf
CCC(Sc1nnc(C)c(=O)[nH]1)C(=O)Nc1cccc2ccccc12 (configuration not stated),14,-3,6,-7,2,30,nt
C#Cc1ccc([C@H]2C=C(C(=O)NCc3ccccc3)O[C@@H](OCC)[C@@H]2CCCO)cc1,21,4,-22,-3,3,39,nt
CC(=O)OCCNc1cc(SC(C)C)c2nonc2c1[N+](=O)[O-],-24,-2,21,-5,0,-1,nt
Cc1cccc(NC(=O)c2cc3n(n2)C(C(F)(F)F)CC(c2ccc4c(c2)OCO4)N3)c1 (configuration not stated),-8,17,36*,-3,0,-1,3
Cc1nc(SCc2nc3ccccc3[nH]2)c2oc3ccccc3c2n1,18,5,12,1,-1,0,nt
O=[N+]([O-])c1ccccc1NC(=S)N/N=C/c1ccc(O)c(O)c1,-31,-144,-324,5,3,-3,-180
C/C(=N\Nc1nncc2ccccc12)c1ccc(C(C)(C)C)cc1,-98,-65,-57,nt,-1,-71,nt
Cc1nc2ccccc2nc1OCC(=O)NCc1ccc2c(c1)OCO2,8,7,10,1,0,-24,nt
Cc1ccc(S(=O)(=O)Nc2nc(-c3ccccc3)cs2)cc1,-18,1,11,-8,0,-9,nt
O=c1cc(-c2ccc(O)c(-c3c(O)cc(O)c4c(=O)cc(-c5ccc(O)cc5)oc34)c2)oc2cc(O)cc(O)c12,-9,-4,40*,-4,2,-9,14
COC(=O)c1cc2c(c3c4cc(F)ccc4n(S(=O)(=O)c4ccc(C)cc4)c13)C(=O)N(C)C2,nt,nt,nt,-6,nt,nt,nt
CCOC(=O)N[C@@H](Cc1cccnc1)C(=O)N1CCC[C@H]1C(=O)NCCc1ccccc1Cl,nt,nt,nt,-3,nt,nt,nt
O=C(CCN1C(=O)/C(=C\c2ccccc2Cl)SC1=S)Nc1cccnc1,-9,4,17,-1,1,-6,nt
CC(=O)Nc1cccc(C(=O)/C=C/c2ccc(/C=C/C(=O)c3cccc(NC(C)=O)c3)cc2)c1,nt,13,-293,0,-1,nt,-46
COc1ccc(NC(=S)Nc2ccccn2)cc1,-76,-95,-120,-7,3,-30,nt
COCCN(Cc1ccc(C)cc1)C(=O)[C@H]1O[C@@H](n2cnc(C(N)=O)n2)[C@H](O)[C@@H]1O,nt,nt,nt,-7,nt,nt,nt
N#Cc1cnn2c1nc(N1CCOCC1)c1ccccc12,5,-2,36*,-3,5,-20,18
CCn1c(=S)[nH]c2cc(S(=O)(=O)N3CCCCC3)ccc21,-12,3,36*,-1,1,32,30*
COC(=O)[C@]12C[C@H](CC(=O)N3CCN(C(=O)C4CC4)CC3)C(=O)N(CCC3=CCCCC3)C1=C[C@H](COCc1ccccc1)O[C@@H]2C,nt,nt,nt,-3,nt,nt,nt
CCOC(=O)Cn1c(-c2nonc2NC(=O)c2ccccc2F)nc2ccccc21,19,-66,i,2,-1,5,i
CCCCC(=O)Nc1nc2c(OC)ccc(OC)c2s1,3,-3,36*,nt,1,5,27
CSc1nc2c(=O)[nH]cnc2s1,nt,nt,nt,-5,nt,nt,nt
CC(C)C[C@H](NC(=O)c1ccccn1)C(=O)N1CCC[C@H]1C(=O)NCc1ccccc1,nt,nt,nt,-8,nt,nt,nt
Cc1ccccc1S(=O)(=O)NCc1ccc(N2CCN(C)CC2)cc1,-2,-44,-12,1,0,0,nt
COc1ccc(/C=C2\N=C(SC)N(c3ccccc3OC)C2=O)cc1,16,18,i,2,2,-14,i
SMILES,NR2E3 ag-1,Jurkat NFkB inh,697 NFkB inh,GalR3 antagonist,NR2E3 ag-2,Gli-Sufu antag,697 NFkB conf
COc1ccccc1Cc1c(-c2ccc(F)cc2)nc2c3ccccc3ccn12,nt,nt,nt,-5,nt,nt,nt
O=C(CCCN1C(=O)/C(=C/c2ccccc2Cl)SC1=S)NNC(=O)c1ccccc1,24,13,40*,-3,0,6,42*
COc1ccc(/C=C2\SC(=S)N(CCC(=O)Nc3cccc(O)c3)C2=O)cc1,8,0,47*,-2,nt,-25,54*
Cc1ccc(S(=O)(=O)N(C)c2cccc3c2S(=O)(=O)N([C@H](C)c2ccccc2)C[C@@H](COCc2ccccc2)O3)cc1,nt,nt,nt,-5,nt,nt,nt
c1ccc(Oc2ccccc2-c2cc(NCCc3cccnc3)n3nccc3n2)cc1,7,nt,nt,-6,nt,nt,nt
N#Cc1ccccc1OCCN1C(=O)c2ccccc2C1=O,-72,12,-48,2,-2,-23,nt
O=C(O)c1ccccc1N=Cc1c(O)n(-c2nccs2)c(=O)c2ccccc12,-42,19,42*,2,-2,0,12
c1ccc(-c2cc(-c3nnco3)c3ccccc3n2)nc1,-20,-9,10,-1,-1,-12,nt
Cc1ccc2c(CN(C)Cc3ccccc3)cc(=O)oc2c1C,-61,-20,-210,-9,1,-58,nt
CCOC(=O)C(=CNc1cc(C)ccc1C)C(=O)OCC,-32,1,38*,-2,-1,-1,29*
Cc1cc(C(=O)Cn2nnc3ccccc3c2=O)c(C)n1-c1ccccc1F,24,-118,i,1,-3,-3,i
Cc1c(CCC(=O)N2CCC(C(=O)O)(c3ccccc3)CC2)c(=O)oc2cc3oc4c(c3cc12)CCCC4,-24,-1,53*,-4,0,9,37*
CN=C1NC(C)(C)C2CCC(C)(CC2)S1,-6,nt,nt,-5,nt,6,nt
